In paper PMC6944740 (Alzheimer's & Dementia : Translational Research & Clinical …, 2019):

Experiments:
SH-sy5y cells = SH-sy5y cells in iron-rich medium: hydroxyl radical, iron and cell survival; type: cell-based, human; details: 1.5 μM peptide; SEM and flow cytometry
[1] = Isothermal titration calorimetry of FeCl3 with 5-YHEDA; details: ITC, 200 μM 5-YHEDA, 1000 μM FeCl3, one-site binding model
SN mice [2] = test: TUNEL assay of neuronal necrosis in brain; type: in vivo, Kunming mouse; details: intracardiac weekly, versus untreated SN mice
Procedure, shortened: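 Senescent 25-month-old Kunming mice were picked by water maze, TUNEL and blood assays and given 200 μL of 20 μM peptide intracardially each time. Frozen brain sections sat 1 h in Na-HEPES, then 10 mM H2O2 and […]. After PBS wash and 0.1% Triton X-100, TUNEL mix ran 1 h at 37°C in the dark; some sections were DAB-stained. Bright/brown spots were scored necrotic.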

SN mice [3] = type: in vivo, Kunming mouse; details: 200 μL of 20 μM intracardiac weekly, versus untreated SN mice
[4] = Solubility of the oligomer; type: physicochemical; details: dissolved in distilled water at 1 mg/mL
[5] = 5-YHEDA immunohistochemical staining of brain slices after cardiac injection; type: in vivo, mouse; details: mice, intracardiac injection
Procedure, shortened: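 Fixed brain slices were blocked in 0.1% BSA/PBS (w/v) for 1 h, then given anti-peptide mouse serum at 4°C overnight. The serum was raised in normal mice injected weekly with peptide plus incomplete Freund adjuvant (s.c. or i.p.) for 2 months. After washing, slices took HRP goat anti-mouse IgG for 2 h, then DAB development.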

With YHEDAYHEDAYHEDAYHEDAYHEDA [5-YHEDA] the “survival of SH-sy5y cells in iron-rich medium” value (SH-sy5y cells) was “many of the SH-sy5y cells cultured in iron-rich medium survived”, the “Gibbs energy lost after FeCl3 titration (ΔG)” value [1] was 8973 kcal/mol and the “neuronal necrosis in the SN brain (TUNEL)” value (SN mice [2]) was “did not prevent neuronal damage”. For the same substance, the “iron and radical levels in the brain (Fig. 5I)” value (SN mice [3]) was “nearly the same as those in the untreated SN mice”, the solubility [4] was “soluble” and the “entry into brain (anti-5-YHEDA immunohistochemical staining of brain slices)” value [5] was “no staining was observed”.
